For experiment [1], the system named is Streptococcus gordonii. Put plainly: Increase in pbp2A gene expression in penicillin-resistant Streptococcus gordonii with penicillin binding protein PR1_2 evolved mutation assessed as relative luciferase units relative to control. The experiment is classed as functional. Summed up: (§1)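 pbp promoter–luc transcriptional fusions integrated into the chromosome of resistant strain PR1_2evolved. Cells grown at 37°C in BHI without aeration from a 1/100 overnight inoculum. Penicillin G at 1/2× or 1/8× MIC added at OD620 0.12. Samples taken into sodium citrate pH 5.5, with 1 mM D-luciferin solution in glycylglycine/MgSO4 buffer added. Light read 10 s at 22°C; RLU normalised to OD620, expressed as % of untreated; means of six experiments.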

The test system of experiment [2] is Streptococcus gordonii. Put plainly: Increase in pbp2A gene expression in penicillin-resistant Streptococcus gordonii with penicillin binding protein PR1_2 evolved mutation at 1/2 times MIC assessed as relative luciferase units relative to control. It is filed as functional, organism-based. Summed up:
as §1

Experiment [3] has as its system Streptococcus gordonii. The experiment is described as follows: Increase in pbp1A gene expression in penicillin-resistant Streptococcus gordonii with penicillin binding protein PR1_2 evolved mutation at 1/8 times MIC assessed as relative luciferase units relative to control. It is filed as functional, organism-based. Summed up: as §1
Experiment [4] concerns Streptococcus gordonii. Put plainly: Antibacterial activity against wild type penicillin-susceptible Streptococcus gordonii at 2 times MIC. The experiment is classed as functional, organism-based. Summed up:
(§2)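 S. gordonii was grown at 37°C in BHI broth without aeration from a 1/100 inoculum of an overnight culture. Penicillin G was added once OD620 reached 0.12, and growth was followed by OD620 against an untreated culture.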

Experiment [5] has as its system Streptococcus gordonii. Put plainly: Antibacterial activity against Streptococcus gordonii with non penicillin binding protein mutation. It is filed as functional.
For experiment [6], the system named is Streptococcus gordonii. The experiment is described as follows: Antibacterial activity against Streptococcus gordonii with penicillin binding protein mutation. The experiment is classed as functional.
Experiment [7] concerns Streptococcus gordonii. The experiment is described as follows: Increase in pbp1A gene expression in penicillin-resistant Streptococcus gordonii with penicillin binding protein PR1_2 evolved mutation at 1/2 times MIC assessed as relative luciferase units relative to control. It is filed as functional, organism-based. Summed up:
as §1

For experiment [8], the system named is Streptococcus gordonii. The experiment is described as follows: Increase in pbp2X gene expression in penicillin-resistant Streptococcus gordonii with penicillin binding protein PR1_2 evolved mutation assessed as relative luciferase units relative to control. It is filed as functional. Summed up:
as §1

Experiment [9] relates to Streptococcus gordonii. Put plainly: Increase in pbp1B gene expression in penicillin-resistant Streptococcus gordonii with penicillin binding protein PR1_2 evolved mutation assessed as relative luciferase units relative to control. It is filed as functional. Summed up:
as §1

In experiment [10] the test system is Streptococcus gordonii. The experiment is described as follows: Antibacterial activity against wild type penicillin-susceptible Streptococcus gordonii at 4 times MIC. It is filed as functional, organism-based. Summed up: as §2
Experiment [11] concerns Streptococcus gordonii. Put plainly: Increase in pbp1A gene expression in penicillin-resistant Streptococcus gordonii with penicillin binding protein PR1_2 evolved mutation assessed as relative luciferase units relative to control. The experiment is classed as functional. Summed up:
as §1

Experiment [12] concerns Streptococcus gordonii. The experiment is described as follows: Induction of pbp2A gene expression in wild type penicillin-susceptible Streptococcus gordonii assessed as relative luciferase units relative to control. The experiment is classed as functional, organism-based. Summed up: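 The pbp2A promoter was fused to promoterless luc on the chromosome (integrative pJDC9) in S. gordonii grown in BHI at 37°C, and penicillin G was added at OD620 0.12. Samples of 100 µl went into sodium citrate pH 5.5, then 50 µl of 1 mM D-luciferin in glycylglycine/MgSO4 buffer was added. Light was read for 10 s after a 2 s delay at 22°C, normalized to OD620, and expressed as % of the untreated culture.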

In experiment [13] the test system is Streptococcus gordonii. The experiment is described as follows: Effect on pbp2B gene expression in penicillin-resistant Streptococcus gordonii with penicillin binding protein PR1_2 evolved mutation assessed as relative luciferase units relative to control. The experiment is classed as functional, organism-based. Summed up:
as §1

Experiment [14] relates to Streptococcus gordonii. The experiment is described as follows: Antibacterial activity against penicillin-resistant Streptococcus gordonii with penicillin binding protein PR1_2 evolved mutation. It is filed as functional.
The test system of experiment [15] is Streptococcus gordonii. The experiment is described as follows: Increase in pbp2B gene expression in penicillin-resistant Streptococcus gordonii with penicillin binding protein PR1_2 evolved mutation assessed as relative luciferase units relative to control. The experiment is classed as functional. Summed up:
as §1

Experiment [16] deals with Streptococcus gordonii. The experiment is described as follows: Effect on pbp2X gene expression in penicillin-resistant Streptococcus gordonii with penicillin binding protein PR1_2 evolved mutation assessed as relative luciferase units relative to control. It is filed as functional, organism-based. Summed up: as §1

Broadly, the MIC is the lowest concentration that inhibits growth of the organism.

Molecules are shown by their SMILES. In brackets after ≈: the same amount, converted by molar mass. Activity calls are given as the source filed them. No cut-off for these calls is given here.

As for `CC1(C)S[C@@H]2[C@H](NC(=O)Cc3ccccc3)C(=O)N2[C@H]1C(=O)O` [PENICILLIN G], the Activity with Streptococcus gordonii [1] came to 1.59; in the experiment with Streptococcus gordonii [8], 2.1; in the experiment with Streptococcus gordonii [9], 0.7; with Streptococcus gordonii [11], 1.55; in the experiment with Streptococcus gordonii [15], 1.39. The outcome in the experiment on Streptococcus gordonii [2], in the experiment with Streptococcus gordonii [3], in the experiment on Streptococcus gordonii [4], in the experiment with Streptococcus gordonii [7], with Streptococcus gordonii [10] and with Streptococcus gordonii [12] was Active. In the experiment with Streptococcus gordonii [16], the outcome was Active. Further, the minimum inhibitory concentration (MIC) is 0.008 µg/mL (≈ 0.0239 µM) in the experiment on Streptococcus gordonii [5], 0.5 µg/mL (≈ 1.5 µM) in the experiment on Streptococcus gordonii [6] and 2 µg/mL (≈ 5.98 µM) with Streptococcus gordonii [14]. Besides, the outcome in the experiment on Streptococcus gordonii [13] was inactive.
